Data published in ChEMBL document CHEMBL1833952, “Inhibition of COX-1 activity and COX-2 expression by 3-(4'-geranyloxy-3'-methoxyphenyl)-2-trans propenoic acid and its semi-synthetic derivatives” (Bioorg Med Chem Lett, 2011).
The source made the active and inactive calls. The calls are words filed in the database; no cut-off is given here.

Assays:
[1] = molecular target: T1, Prostaglandin G/H synthase 1 (Ovis aries) (UniProt P05979); experiment: (§1) Inhibition of ovine COX1 using TMPD as substrate preincubated for 15 mins
T1 sequence (whole entry): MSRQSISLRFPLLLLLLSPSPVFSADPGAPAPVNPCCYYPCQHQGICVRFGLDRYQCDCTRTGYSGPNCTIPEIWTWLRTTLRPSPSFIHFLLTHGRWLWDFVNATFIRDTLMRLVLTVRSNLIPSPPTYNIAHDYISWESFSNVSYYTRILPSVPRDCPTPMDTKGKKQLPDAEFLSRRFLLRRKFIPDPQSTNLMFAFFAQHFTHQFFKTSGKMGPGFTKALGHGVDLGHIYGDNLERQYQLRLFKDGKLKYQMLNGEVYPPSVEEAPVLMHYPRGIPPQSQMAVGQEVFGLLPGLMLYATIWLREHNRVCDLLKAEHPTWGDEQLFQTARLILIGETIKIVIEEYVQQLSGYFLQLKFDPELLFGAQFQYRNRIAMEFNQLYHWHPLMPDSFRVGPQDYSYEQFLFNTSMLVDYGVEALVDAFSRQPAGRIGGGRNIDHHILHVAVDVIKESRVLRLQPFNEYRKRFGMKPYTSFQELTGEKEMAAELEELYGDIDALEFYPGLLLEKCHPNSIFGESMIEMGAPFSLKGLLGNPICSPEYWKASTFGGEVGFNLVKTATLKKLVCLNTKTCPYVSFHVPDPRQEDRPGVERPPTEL

[2] = molecular target: T2, Prostaglandin G/H synthase 2 (Ovis aries) (UniProt P79208); experiment: Inhibition of ovine COX2 using TMPD as substrate at 300 uM preincubated for 15 mins
T2 sequence (whole entry): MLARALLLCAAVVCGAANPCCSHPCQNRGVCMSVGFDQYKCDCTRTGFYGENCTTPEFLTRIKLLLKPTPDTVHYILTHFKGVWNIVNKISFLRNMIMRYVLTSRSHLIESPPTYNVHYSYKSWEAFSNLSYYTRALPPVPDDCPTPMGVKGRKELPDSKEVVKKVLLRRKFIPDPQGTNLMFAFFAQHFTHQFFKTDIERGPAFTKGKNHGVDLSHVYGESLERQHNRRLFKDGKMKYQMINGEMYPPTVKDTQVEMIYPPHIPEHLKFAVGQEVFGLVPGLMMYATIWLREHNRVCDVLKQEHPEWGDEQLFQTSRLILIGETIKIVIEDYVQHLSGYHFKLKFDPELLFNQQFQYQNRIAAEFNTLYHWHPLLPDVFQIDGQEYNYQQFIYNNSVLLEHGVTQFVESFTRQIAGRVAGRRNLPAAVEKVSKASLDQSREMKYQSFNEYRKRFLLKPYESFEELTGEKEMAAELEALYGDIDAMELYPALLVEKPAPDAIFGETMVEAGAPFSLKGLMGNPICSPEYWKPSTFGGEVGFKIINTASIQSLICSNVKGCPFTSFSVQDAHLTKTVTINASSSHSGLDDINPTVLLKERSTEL

Monocyte [3] = experiment: Antiinflammatory activity in human monocytes assessed as inhibition of LPS-induced COX1 expression at 100 uM after 24 hrs using rabbit polyclonal antibody IgG by Western blot analysis; assay type: functional, cell-based
Summary of the method: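 Isolated human monocytes (3 × 10⁶ cells/ml) incubated with LPS, vehicle or test agent; lysates immunoblotted with a specific anti-COX-1 antibody to assess COX-1-like immunoreactivity.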

Monocyte [4] = experiment: Antiinflammatory activity in human monocytes assessed as inhibition of LPS-induced COX2 expression at 100 uM after 20 hrs using rabbit polyclonal antibody IgG by Western blot analysis; assay type: functional, cell-based
Summary of the method: (§2)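 Isolated human monocytes (3 × 10⁶ cells/ml) treated 20 h with test agent or vehicle in the presence of LPS; unstimulated cells as control. Cells lysed; equal protein loads run on SDS-polyacrylamide gel and immunoblotted with rabbit polyclonal antibody to a human COX-2-specific sequence (band ~72 kDa); beta-actin as loading control. Three experiments; dose-response series used for IC50.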

[5] = Antiinflammatory activity in human monocytes assessed as inhibition of LPS-induced COX2 expression assessed per ug of protein at 100 uM after 20 hrs using rabbit polyclonal antibody IgG by SDS-PAGE analysis (reference value: 1.53 +/- 0.3 ng/ug); assay type: functional, Monocyte; summary of the method: as §2
[6] = Antiinflammatory activity in human monocytes assessed as inhibition of LPS-induced COX2 expression at 25 uM after 20 hrs using rabbit polyclonal antibody IgG by Western blot analysis; assay type: functional; conditions: Monocyte; summary of the method: as §2
Monocyte [7] = experiment: Antiinflammatory activity in human monocytes assessed as inhibition of LPS-induced COX2 expression after 20 hrs using rabbit polyclonal antibody IgG by Western blot analysis; assay type: functional, cell-based; summary of the method: as §2
[8] = molecular target: T3, Prostaglandin G/H synthase 1 (Ovis aries, UniProt P05979); experiment: as §1
T3 sequence (P05979 whole entry): T1 sequence (whole entry)

Monocyte [9] = experiment: Antiinflammatory activity in human monocytes assessed as inhibition of LPS-induced COX2 expression at 100 uM after 20 hrs using rabbit polyclonal antibody IgG by SDS-PAGE analysis; assay type: functional, cell-based; summary of the method: as §2
Raji = experiment: Inhibition of TPA-induced EBV-early antigen activation in human Raji cells; assay type: cell-based; conditions: human gammaherpesvirus 4, dose or concentration not given here
HL-60 = experiment: Inhibition of superoxide radicals production in human HL60 cells; assay type: functional
[10] = Antiinflammatory activity in human monocytes assessed as inhibition of LPS-induced COX2 expression at 10 uM after 20 hrs using rabbit polyclonal antibody IgG by Western blot analysis; assay type: functional; conditions: Monocyte; summary of the method: as §2
[11] = molecular target: T4, Prostaglandin G/H synthase 2 (Homo sapiens) (UniProt P35354); experiment: Inhibition of COX2 promoter activity in human DLD1 cells at 100 uM; assay type: cell-based; conditions: DLD-1
T4 sequence (whole entry): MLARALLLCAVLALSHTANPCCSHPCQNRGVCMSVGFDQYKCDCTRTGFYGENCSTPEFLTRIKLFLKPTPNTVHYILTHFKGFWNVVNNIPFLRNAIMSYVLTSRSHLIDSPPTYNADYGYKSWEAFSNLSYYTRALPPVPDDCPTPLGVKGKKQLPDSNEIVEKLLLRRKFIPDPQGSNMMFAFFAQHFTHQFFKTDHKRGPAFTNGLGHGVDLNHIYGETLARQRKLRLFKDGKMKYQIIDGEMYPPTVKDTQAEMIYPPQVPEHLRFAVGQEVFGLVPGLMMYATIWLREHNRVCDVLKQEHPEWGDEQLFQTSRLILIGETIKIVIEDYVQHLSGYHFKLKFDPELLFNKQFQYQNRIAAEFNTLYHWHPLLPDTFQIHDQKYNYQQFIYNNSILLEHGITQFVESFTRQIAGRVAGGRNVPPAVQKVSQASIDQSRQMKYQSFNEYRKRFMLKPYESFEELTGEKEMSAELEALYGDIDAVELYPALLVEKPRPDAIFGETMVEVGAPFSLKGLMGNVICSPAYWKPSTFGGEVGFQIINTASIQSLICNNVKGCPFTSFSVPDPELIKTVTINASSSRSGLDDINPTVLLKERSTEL

Monocyte [12] = experiment: Antiinflammatory activity in human monocytes assessed as inhibition of LPS-induced COX2 expression at 5 uM after 20 hrs using rabbit polyclonal antibody IgG by SDS-PAGE analysis; assay type: functional, cell-based; summary of the method: as §2

SMILES	inhibition [1]	inhibition [2]	inhibition (Monocyte [3])	inhibition (Monocyte [4])	also measured
CC(C)=CCC/C(C)=C/COc1ccc(/C=C/C(=O)O)cc1C	inactive	inactive	inactive	inactive	–
CC(C)=CCC/C(C)=C/COc1ccc(/C=C/C(=O)O)cc1	inactive	inactive	–	–	Activity [5]: 1.7 ng/µg
CC(C)=CCOc1ccc(/C=C/C(=O)O)cc1	–	74%	–	–	inhibition at 25 µM [6]: 13%; inhibition (Monocyte [7]): Dose-dependent effect; IC50 [8]: 35.1 µM; inhibition (Monocyte [9]): Active
CC(C)=CCOc1ccc(/C=C/C(=O)O)cc1C	inactive	inactive	inactive	inactive	–
CCOC(=O)/C=C/c1ccc(OC/C=C(\C)CCC=C(C)C)c(OC)c1	–	–	–	–	inhibition (Raji): 78%; inhibition (INH) (HL-60): 45%
COc1cc(/C=C/C(=O)O)ccc1OC/C=C(\C)CCC=C(C)C	–	97.5%	–	–	inhibition (Monocyte [7]): Dose-dependent effect; IC50 [8]: 54.2 µM; inhibition (Monocyte [9]): Active; inhibition at 10 µM [10]: 20%
COC(=O)/C=C/c1ccc(OC/C=C(\C)CCC=C(C)C)c(OC)c1	–	–	–	–	inhibition (Raji): 81%; inhibition (INH) (HL-60): 35%; inhibition [11]: 50%
C[C@@H]1C[C@H]2[C@@H]3CCC4=CC(=O)C=C[C@]4(C)[C@@]3(F)[C@@H](O)C[C@]2(C)[C@@]1(O)C(=O)CO	–	–	–	–	inhibition (Monocyte [12]): Active
COc1cc(/C=C/C(=O)O)ccc1OCC=C(C)C [BOROPINIC ACID]	inactive	inactive	–	–	Activity [5]: 1.78 ng/µg
CC(C)=CCC/C(C)=C/COc1ccc(/C=C/C(=O)O)cc1Cl	inactive	inactive	inactive	inactive	–
CC(C)=CCOc1ccc(/C=C/C(=O)O)cc1Cl	inactive	inactive	inactive	inactive	–
